Data published in ChEMBL document CHEMBL1629705, “PSI-7851, a pronucleotide of beta-D-2'-deoxy-2'-fluoro-2'-C-methyluridine monophosphate, is a potent and pan-genotype inhibitor of hepatitis C virus replication” (Antimicrob Agents Chemother, 2010).
Calls of active or inactive are those of the source. No cut-off for these calls is given here.

Columns and labels:
Hepatitis C virus [1] = experiment: Inhibition of Hepatitis C virus Con1 recombinant NS5B polymerase after 30 mins by phosphor imaging; set-up: species or system Hepacivirus hominis; details: Con1, 0.5 h
Procedure, shortened: (§1)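 C-terminal Δ21-truncated NS5B: 1b Con1 and 2a JFH-1 expressed in E. coli; 3a and 4a cloned from patient serum. Mix: 1 μM each NTP, [α-32P]UTP, 20 ng/μl genotype 1b(−) IRES RNA template, 40 ng/μl enzyme, 1 mM MgCl2, 0.75 mM MnCl2, 2 mM DTT, 50 mM HEPES pH 7.5. Run at 27°C: 30 min (1b, 2a) or 3 h (3a, 4a). EDTA quench, products on membrane read by phosphorimager. Duplicates; IC50 calculated.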

[2] = Inhibition of Hepatitis C virus genotype 4a recombinant NS5B polymerase after 3 hrs by phosphor imaging; set-up: species or system Hepatitis C virus subtype 4a; procedure, shortened: as §1
Hepatitis C virus [3] = experiment: Antiviral activity against Hepatitis C virus JFH1 assessed as viral RNA level by quantitative real-time PCR; format: functional, organism-based, Hepacivirus hominis; details: JFH-1
[4] = system: Human immunodeficiency virus; experiment: Antiviral activity against HIV infected in human HeLaP4 cells by beta-galactosidase-based reporter gene assay; format: functional, organism-based; details: Human immunodeficiency virus 1, HeLaP4
Procedure, shortened: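 P4 cells (HeLa expressing CD4/CXCR4 with HIV-1 LTR-driven LacZ), 10,000 cells/well, incubated overnight at 37°C, 5% CO2. Compound added 4 h before infection with HIV NL4-3 (4 ng/well p24-equivalent) plus DEAE-dextran 20 μg/ml. Incubated further 40–42 h. Beta-galactosidase read by luminescence; percent inhibition versus no-drug wells.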

[5] = Cytotoxicity against human HepG2 cells assessed as effect on cellular GAPDH RNA level after 8 days by quantitative real-time PCR; format: cell-based
[6] = Cytotoxicity against human BxPC3 cells assessed as effect on cellular GAPDH RNA level after 8 days by quantitative real-time PCR; format: cell-based, BXPC-3
CCRF-CEM = experiment: Cytotoxicity against human CEM cells assessed as effect on ribosome RNA gene level at up to 100 uM after 14 days by quantitative real-time PCR assay; format: cell-based; details: 336 h
Procedure, shortened: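 HepG2 or CEM cells incubated 14 days with compound up to 100 μM, ddC as control. Medium and compound replenished on days 7 and 11. Mitochondrial COXII gene and nuclear rDNA measured by multiplex quantitative RT-PCR.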

[7] = Cytotoxicity against human erythroid progenitor cells after 14 to 16 days by colony formation assay; format: cell-based
Procedure, shortened: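 Normal human bone marrow erythroid and myeloid progenitors, 2 × 10^4 cells per culture in methylcellulose with rh-SCF 50 ng/ml, rh-IL-3 10 ng/ml, rh-GM-CSF 10 ng/ml and rh-EPO 3 U/ml. Compound up to 50 μM, DMSO control 0.1%, 14–16 days.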

Hepatitis C virus [8] = experiment: Antiviral activity against Hepatitis C virus harboring wild-type NS5B infected in human HuH7 cells by luciferase-based replicon assay; format: functional, Hepacivirus hominis; details: Huh-7
Hepatitis C virus [9] = experiment: Selectivity ratio of EC90 for Hepatitis C virus harboring NS5B polymerase S282T mutant gene to EC90 for Hepatitis C virus harboring wild-type NS5B polymerase; format: functional, Hepacivirus hominis
Procedure, shortened: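 Clone A genotype 1b (Con1) replicon cells, wild-type or S282T mutant (selected with 2′-C-methyladenosine). 1,500 cells/well, 4 days with serially diluted compound. HCV RNA by real-time RT-PCR; EC90 from dose–response.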

Hepatitis C virus [10] = experiment: Antiviral activity against Hepatitis C virus harboring NS5B polymerase S96T mutant gene infected in human lunet cells by luciferase-based replicon assay; format: functional, Hepacivirus hominis
Procedure, shortened: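 ET-lunet cells with the ET genotype 1b replicon, wild-type or S96T/N142T (ET replicon with these mutations electroporated into Lunet cells, selected in 0.2 mg/ml G418). 3,000 cells/well, 4 days with serially diluted compound. Firefly luciferase luminescence read-out; EC90 from dose–response.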

Hepatitis C virus [11] = experiment: Selectivity ratio of EC90 for Hepatitis C virus harboring NS5B polymerase S96T mutant gene to EC90 for HCV harboring wild type NS5B polymerase; format: functional, Hepacivirus hominis
Hepatitis C virus [12] = experiment: Antiviral activity against Hepatitis C virus assessed as inhibition of viral rebound at 2 uM after 3 weeks in presence of G418; format: functional, organism-based; details: Hepacivirus hominis
Procedure, shortened: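 ET-lunet replicon cells, 1 × 10^5/well, no G418, with compound at 0.1, 1 or 2 μM (final DMSO 0.5%). Passaged 1:3 or 1:4 every 3–4 days for 3 weeks with fresh compound, then 3 more weeks with 0.25 mg/ml G418 and no inhibitor. HCV RNA by RT-PCR normalized to rRNA (ΔΔCt vs DMSO) at each passage. Crystal violet colony staining at 6 weeks.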

SMILES	IC50 (Hepatitis C virus [1])	IC50 [2]	EC50 (Hepatitis C virus [3])	EC90 (Hepatitis C virus [3])	EC50 [4]	CC50 at 192 h [5]	CC50 at 192 h [6]	Activity (CCRF-CEM)	CC50 [7]	EC90 (Hepatitis C virus [8])	Selectivity ratio (Hepatitis C virus [9])	EC90 (Hepatitis C virus [10])	Selectivity ratio (Hepatitis C virus [11])	inhibition (Hepatitis C virus [12])
C[C@@]1(F)[C@H](O)[C@@H](COP(=O)(O)OP(=O)(O)OP(=O)(O)O)O[C@H]1n1ccc(=O)[nH]c1=O [GS-461203]	1600 nM	2600 nM												
CC(C)OC(=O)[C@H](C)NP(=O)(OC[C@H]1O[C@@H](n2ccc(=O)[nH]c2=O)[C@](C)(F)[C@@H]1O)Oc1ccccc1 (some centres undefined)			180 nM	520 nM	> 100000 nM	> 100000 nM	> 100000 nM	Non-toxic	> 50000 nM	450 nM	16.4	390 nM	0.66	Active
